Assay results published in ChEMBL document CHEMBL3091381, “In vitro cytotoxicity on human ovarian cancer cells by T-type calcium channel blockers” (Bioorg Med Chem Lett, 2013).
Calls of active or inactive are those of the source. No cut-off for these calls is given here.

How the values were obtained:
SK-OV-3 = experiment: Cytotoxicity against human SKOV3 cells after 48 hrs by MTT assay; format: functional, cell-based; details: SK-OV-3, 48 h
Procedure, shortened: (§1)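 MTT viability assay. Cells were seeded and grown 24 h, then exposed 48 h to a range of concentrations of test agent in DMSO (0.1% final), with vehicle-matched DMSO controls. Medium was replaced by 0.5 mg/mL MTT in RPMI with 10% FBS for 2 h at 37 °C. Dye was solubilized and absorbance read. IC50 from dose–response curves, three independent experiments.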

[1] = Cytotoxicity against human paclitaxel-resistant A2780T cells after 48 hrs by MTT assay; format: functional, cell-based; details: A2780/Taxol; procedure, shortened: as §1
[2] = target: T1, Voltage-dependent T-type calcium channel subunit alpha-1G (Homo sapiens, UniProt O43497); experiment: Inhibition of t-type Cav3.1 channel (unknown origin) expressed in HEK293 cells assessed as inhibition of 50 ms depolarizing voltage step-induced current by whole cell patch-clamp method; format: cell-based
T1 sequence (O43497 whole entry): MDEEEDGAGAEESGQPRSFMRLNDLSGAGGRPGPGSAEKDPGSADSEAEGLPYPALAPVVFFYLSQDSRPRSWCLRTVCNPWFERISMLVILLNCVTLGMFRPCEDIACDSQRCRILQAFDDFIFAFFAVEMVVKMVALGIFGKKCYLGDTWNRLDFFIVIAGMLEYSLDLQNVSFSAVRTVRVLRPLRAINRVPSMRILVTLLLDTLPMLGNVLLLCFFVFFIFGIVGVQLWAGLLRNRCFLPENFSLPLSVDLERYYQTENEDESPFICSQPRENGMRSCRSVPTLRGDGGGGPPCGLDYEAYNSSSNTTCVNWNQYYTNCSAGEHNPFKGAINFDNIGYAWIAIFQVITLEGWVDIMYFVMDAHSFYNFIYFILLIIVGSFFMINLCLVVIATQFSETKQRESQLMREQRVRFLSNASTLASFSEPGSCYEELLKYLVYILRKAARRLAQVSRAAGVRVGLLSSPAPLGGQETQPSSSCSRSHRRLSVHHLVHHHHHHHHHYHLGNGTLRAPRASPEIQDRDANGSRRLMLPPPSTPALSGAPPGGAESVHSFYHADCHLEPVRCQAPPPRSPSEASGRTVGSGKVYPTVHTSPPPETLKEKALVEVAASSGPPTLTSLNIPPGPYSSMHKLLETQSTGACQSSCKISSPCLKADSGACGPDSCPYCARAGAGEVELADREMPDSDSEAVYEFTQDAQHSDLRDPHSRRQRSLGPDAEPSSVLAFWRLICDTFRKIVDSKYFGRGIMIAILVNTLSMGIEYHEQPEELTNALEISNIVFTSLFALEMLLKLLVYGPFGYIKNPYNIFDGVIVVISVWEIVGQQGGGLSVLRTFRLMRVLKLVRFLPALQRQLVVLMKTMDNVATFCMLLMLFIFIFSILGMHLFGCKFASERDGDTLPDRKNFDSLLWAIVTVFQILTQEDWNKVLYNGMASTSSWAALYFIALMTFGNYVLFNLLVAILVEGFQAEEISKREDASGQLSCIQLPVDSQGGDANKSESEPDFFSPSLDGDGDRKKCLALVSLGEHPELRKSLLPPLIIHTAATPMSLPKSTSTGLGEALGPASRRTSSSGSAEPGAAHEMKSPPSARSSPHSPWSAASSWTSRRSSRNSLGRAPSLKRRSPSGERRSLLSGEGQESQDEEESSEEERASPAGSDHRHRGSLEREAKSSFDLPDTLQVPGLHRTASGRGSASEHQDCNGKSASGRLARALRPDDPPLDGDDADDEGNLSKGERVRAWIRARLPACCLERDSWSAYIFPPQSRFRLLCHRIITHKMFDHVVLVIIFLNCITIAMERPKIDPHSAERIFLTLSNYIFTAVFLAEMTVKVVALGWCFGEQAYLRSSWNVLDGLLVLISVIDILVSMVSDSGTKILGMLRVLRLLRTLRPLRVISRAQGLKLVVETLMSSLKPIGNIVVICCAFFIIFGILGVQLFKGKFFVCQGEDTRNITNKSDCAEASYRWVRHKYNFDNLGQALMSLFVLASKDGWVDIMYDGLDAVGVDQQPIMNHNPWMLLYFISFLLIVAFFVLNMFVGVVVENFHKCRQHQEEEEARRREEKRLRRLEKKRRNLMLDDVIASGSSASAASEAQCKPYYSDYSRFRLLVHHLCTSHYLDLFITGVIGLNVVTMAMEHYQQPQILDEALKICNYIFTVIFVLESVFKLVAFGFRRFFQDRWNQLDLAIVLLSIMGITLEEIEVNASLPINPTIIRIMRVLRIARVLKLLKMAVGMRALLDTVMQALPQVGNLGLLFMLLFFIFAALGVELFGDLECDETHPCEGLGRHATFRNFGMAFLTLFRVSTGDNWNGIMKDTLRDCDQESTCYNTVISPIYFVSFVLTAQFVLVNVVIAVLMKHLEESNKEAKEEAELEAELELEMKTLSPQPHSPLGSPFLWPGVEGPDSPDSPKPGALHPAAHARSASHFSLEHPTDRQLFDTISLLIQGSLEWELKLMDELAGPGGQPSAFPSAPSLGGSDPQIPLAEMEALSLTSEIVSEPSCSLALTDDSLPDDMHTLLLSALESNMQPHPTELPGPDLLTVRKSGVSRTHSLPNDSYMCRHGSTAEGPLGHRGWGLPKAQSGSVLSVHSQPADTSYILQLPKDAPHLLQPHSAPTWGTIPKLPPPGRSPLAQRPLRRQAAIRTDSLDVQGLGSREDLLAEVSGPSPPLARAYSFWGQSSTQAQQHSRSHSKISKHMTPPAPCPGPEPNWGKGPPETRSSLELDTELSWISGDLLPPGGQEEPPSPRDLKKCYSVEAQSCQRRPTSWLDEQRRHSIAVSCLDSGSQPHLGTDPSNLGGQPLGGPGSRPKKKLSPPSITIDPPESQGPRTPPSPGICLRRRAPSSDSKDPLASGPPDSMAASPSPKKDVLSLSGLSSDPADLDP

[3] = target: T1, Voltage-dependent T-type calcium channel subunit alpha-1G; experiment: Inhibition of t-type Cav3.1 channel (unknown origin) expressed in HEK293 cells assessed as inhibition of 50 ms depolarizing voltage step-induced current at 1 uM by whole cell patch-clamp method relative to control; format: cell-based
[4] = Ratio of IC50 for mibefradil to compound IC50 for human paclitaxel-resistant A2780T cells; format: functional
A2780 [5] = experiment: Cytotoxicity against human A2780 cells after 48 hrs by MTT assay; format: functional, cell-based; details: A2780, 48 h; procedure, shortened: as §1
A2780 [6] = experiment: Cell cycle arrest in human A2780 cells assessed as accumulation at G2/M phase at 6 uM after 24 hrs by FACS analysis; format: functional
Procedure, shortened: (§2)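 A2780 or paclitaxel-resistant A2780-T cells treated 24 h with compound at 0, 2, 4, 6 or 8 µM, depending on the series. Fixed cells were washed in PBS and stained 30 min in the dark with PI plus 100 µg/mL DNase-free RNase A. Phase distribution was read by flow cytometry. Means ± SD of three independent experiments; ANOVA with Dunnett's post-hoc test versus untreated control.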

A2780 [7] = experiment: Cell cycle arrest in human A2780 cells assessed as accumulation at sub-G1 phase at 6 uM after 24 hrs by FACS analysis; format: functional; procedure, shortened: as §2
HEK293 = experiment: Cytotoxicity against human HEK293 cells after 48 hrs by MTT assay; format: cell-based; details: HEK293, 48 h; procedure, shortened: as §1
A2780 [8] = experiment: Induction of apoptosis in human A2780 cells assessed as cell shrinkage, membrane blebbing, chromatin condensation and apoptotic body formation at 6 uM after 24 hrs by DAPI staining; format: functional, cell-based
Procedure, shortened: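 A2780 cells exposed 24 h to 6 µM compound, then fixed, washed three times in PBS and stained 5 min with 0.1 µg/mL DAPI. Cells were washed, mounted in PBS with 10% glycerol and examined by fluorescence microscopy for shrinkage, blebbing, chromatin condensation and apoptotic bodies.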

Mus musculus = experiment: Toxicity in BALB/c mouse assessed as mortality at 40 mg/kg, po for 2 weeks; format: organism-based; set-up: dose 40 mg/kg, route oral; details: in vivo, 336 h
[9] = Cell cycle arrest in human paclitaxel-resistant A2780T cells assessed as accumulation at sub-G1 phase after 24 hrs by FACS analysis; format: functional, cell-based; details: A2780/Taxol, in the assay text read “G1 phase” for “sub-G1 phase”; procedure, shortened: as §2
A2780 [10] = experiment: Cell cycle arrest in human A2780 cells assessed as accumulation at S phase at 6 uM after 24 hrs by FACS analysis; format: functional; procedure, shortened: as §2
A2780 [11] = experiment: Cell cycle arrest in human A2780 cells assessed as accumulation at sub-G1 phase after 24 hrs by FACS analysis; format: functional, cell-based; details: in the assay text read “G1 phase” for “sub-G1 phase”; procedure, shortened: as §2
A2780 [12] = experiment: Cell cycle arrest in human A2780 cells assessed as accumulation at G0/G1 phase at 6 uM after 24 hrs by FACS analysis; format: functional; procedure, shortened: as §2
[13] = Cell cycle arrest in human paclitaxel-resistant A2780T cells assessed as accumulation at sub-G1 phase at 2 to 4 uM after 24 hrs by FACS analysis; format: functional, cell-based; details: A2780/Taxol; procedure, shortened: as §2
A2780 [14] = experiment: Cell cycle arrest in human A2780 cells assessed as accumulation at sub-G1 phase at 8 uM after 24 hrs by FACS analysis (reference value: 3.1%); format: functional; procedure, shortened: as §2
[15] = Cell cycle arrest in human paclitaxel-resistant A2780T cells assessed as accumulation at sub-G1 phase at 8 uM after 24 hrs by FACS analysis; format: functional, cell-based; details: A2780/Taxol; procedure, shortened: as §2
A2780 [16] = experiment: Cell cycle arrest in human A2780 cells assessed as accumulation at sub-G1 phase at 2 to 4 uM after 24 hrs by FACS analysis; format: functional; procedure, shortened: as §2

CN(C)CCCCCCN(C)C1=Nc2ccccc2C(CC(=O)NCc2ccccc2)N1c1ccc(-c2ccccc2)cc1 (stereo not given) showed an IC50 (SK-OV-3) of 5780 nM, an IC50 [1] of 1740 nM and an IC50 [2] of 550 nM. The inhibition [3] was 66.7%, the “Ratio IC50” value [4] was 20 and the IC50 (A2780 [5]) was 1190 nM.
CN(C)CCN1CCN(C2=Nc3ccccc3C(CC(=O)NCc3ccc(F)cc3)N2c2ccc(-c3ccccc3)cc2)CC1 (stereo not given) showed an Activity (A2780 [6]) of 8.1%, an Activity (A2780 [7]) of 18.1% and an IC50 (HEK293) of 10000 nM. The Activity (A2780 [8]) was “Active”, the IC50 (SK-OV-3) was 3090 nM and the IC50 [1] was 4000 nM. For the same compound, the Activity (Mus musculus) was “Non-toxic”, the IC50 [2] was 320 nM and the inhibition [3] was 81%. For the same compound, the Activity [9] was “Dose-dependent effect”, the IC50 (A2780 [5]) was 1600 nM and the Activity (A2780 [10]) was 7.1%. The Activity (A2780 [11]) was “Dose-dependent effect” and the Activity (A2780 [12]) was 66.7%.
With CN(C)CCN1CCN(C2=Nc3ccccc3C(CC(=O)NCc3ccccc3)N2c2ccc(-c3ccccn3)cc2)CC1 (stereo not given) the IC50 [1] was > 5000 nM, the inhibition [3] was 32.3% and the IC50 (A2780 [5]) was > 5000 nM.
With Cc1ccc(CNC(=O)CC2c3ccccc3N=C(N3CCN(CCN(C)C)CC3)N2c2ccc(-c3ccccc3)cc2)cc1 (stereo not given) the IC50 (SK-OV-3) was 2330 nM, the IC50 [1] was 3520 nM and the IC50 [2] was 460 nM. The inhibition [3] was 57.8% and the IC50 (A2780 [5]) was 1600 nM.
In the case of CN(C)CCCCCN(C)C1=Nc2ccccc2C(CC(=O)NCc2ccccc2)N1c1ccc(-c2ccccn2)cc1 (stereo not given), the IC50 (SK-OV-3) is reported as 2410 nM, the IC50 [1] is reported as > 5000 nM and the inhibition [3] is reported as 30.9%.
CN(C)CCN1CCN(C2=Nc3ccccc3C(CC(=O)NCc3ccccc3)N2c2ccc(-c3ccccc3)cc2)CC1 (stereo not given) gave an IC50 (SK-OV-3) of 1970 nM, an IC50 [1] of 2390 nM and an inhibition [3] of 46.8%. For the same compound, the IC50 (A2780 [5]) was 1390 nM.
COCC(=O)O[C@]1(CCN(C)CCCc2nc3ccccc3[nH]2)CCc2cc(F)ccc2[C@@H]1C(C)C [MIBEFRADIL] gave an IC50 (SK-OV-3) of 20500 nM, an IC50 [1] of 35300 nM and an inhibition [3] of 55.1%. It also gave an IC50 (A2780 [5]) of 24200 nM.
Compound COc1ccc(CNC(=O)CC2c3ccccc3N=C(N(C)CCCCCN(C)C)N2c2ccc(-c3ccccc3)cc2)cc1 (stereo not given) has an IC50 (SK-OV-3) of 4460 nM, an IC50 [1] of 2520 nM and an IC50 [2] of 390 nM. It also gave an inhibition [3] of 68.2% and an IC50 (A2780 [5]) of 1380 nM.
In the case of CN(C)CCN1CCN(C2=Nc3ccccc3C(CC(=O)NCc3ccncc3)N2c2ccc(-c3ccccc3)cc2)CC1 (stereo not given), the IC50 (SK-OV-3) is reported as 11700 nM, the IC50 [1] is reported as > 5000 nM and the inhibition [3] is reported as 29.1%. The IC50 (A2780 [5]) was > 5000 nM.
With CN(C)CCCCN(C)C1=Nc2ccccc2C(CC(=O)NCc2ccccc2)N1c1ccc(-c2ccccc2)cc1 (stereo not given) the IC50 (SK-OV-3) was 9780 nM, the IC50 [1] was 3970 nM and the IC50 [2] was 310 nM. It also gave an inhibition [3] of 81.7% and an IC50 (A2780 [5]) of 1650 nM.
In the case of COc1ccc(CNC(=O)CC2c3ccccc3N=C(N3CCN(CCN(C)C)CC3)N2c2ccc(-c3ccccc3)cc2)cc1 (stereo not given), the Activity (A2780 [6]) is reported as 7.3%, the Activity (A2780 [7]) is reported as 21.6% and the IC50 (HEK293) is reported as 9280 nM. The Activity (A2780 [8]) was “Active”, the IC50 (SK-OV-3) was 2470 nM and the IC50 [1] was 3820 nM. The Activity (Mus musculus) was “Non-toxic”, the IC50 [2] was 310 nM and the inhibition [3] was 75.9%. The Activity [9] was “Dose-dependent effect”, the IC50 (A2780 [5]) was 1440 nM and the Activity (A2780 [10]) was 7.3%. The Activity (A2780 [11]) was “Dose-dependent effect” and the Activity (A2780 [12]) was 63.8%.
Work on CN(C)CCCCCN(C)C1=Nc2ccccc2C(CC(=O)NCc2ccccc2)N1c1ccc(-c2ccccc2)cc1 (stereo not given) yielded an Activity (A2780 [6]) of 5.3%, an Activity [13] of 14.7% and an Activity (A2780 [7]) of 63.3%. For the same compound, the Activity (A2780 [14]) was 71.4%, the IC50 (SK-OV-3) was 2470 nM and the Activity [15] was 95.4%. It also gave an IC50 [1] of 1600 nM, an IC50 [2] of 260 nM and an inhibition [3] of 76.6%. The “Ratio IC50” value [4] was 20, the IC50 (A2780 [5]) was 1060 nM and the Activity (A2780 [16]) was 61.4%. The Activity (A2780 [10]) was 5.8% and the Activity (A2780 [12]) was 25.6%.
In the case of CN(C)CCN1CCN(C2=Nc3ccccc3C(CC(=O)NCc3ccccn3)N2c2ccc(-c3ccccc3)cc2)CC1 (stereo not given), the IC50 (SK-OV-3) is reported as 5080 nM, the IC50 [1] is reported as > 5000 nM and the inhibition [3] is reported as 43.9%. It also gave an IC50 (A2780 [5]) of 4860 nM.
